# Measurements from ChEMBL document CHEMBL1944502, “Efficient synthesis and anti-enteroviral activity of 9-arylpurines” (Eur J Med Chem, 2012).
# Experiments:
# [1] = Cytotoxicity against African green monkey Vero cells after 3 days by spectrophotometry based MTS/PMS assay; format: cell-based; conditions: chlorocebus sabaeus
# Procedure, shortened: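 Uninfected Vero cultures were handled as in the antiviral set-up: serial compound dilutions for 3 days. Overall metabolism was read by MTS/PMS, and raw values were converted to % of controls. CC50 (50% inhibition of cell metabolism) was obtained by linear interpolation. Each experiment was repeated at least three times.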
# [2] = Antiviral activity against Coxsackievirus B3 Nancy infected in african green monkey Vero cells assessed as inhibition of virus-induced cell death after 3 days by spectrophotometry based MTS/PMS assay; format: functional, Coxsackievirus B3 (strain Nancy); conditions: Enterovirus B, 72 h
# Procedure, shortened: (§1)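 Infected cells in 96-well plates received serial compound dilutions plus 100 CCID50 of virus. They were incubated 3 days, until full CPE appeared in untreated virus controls, at 37 °C (35 °C for rhinovirus 14). Viability was read by MTS/PMS at OD 498 nm and converted to % of controls. EC50 was obtained by linear interpolation. Runs were at least triplicate, with microscopic confirmation.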
# Vero [3] = experiment: Cytotoxicity against Coxsackievirus B3 Nancy infected African green monkey Vero cells assessed as change in cell morphology at EC50 after 3 days by microscopic analysis; format: cell-based; conditions: chlorocebus sabaeus, 72 h
# Procedure, shortened: (§2)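 Infected, compound-treated wells were inspected microscopically after the 3-day antiviral incubation. The check looked for virus-induced CPE and for compound-induced alteration of cell morphology, compared with uninfected, untreated control cells.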
# [4] = Antiviral activity against drug-resistant Coxsackievirus B3 Nancy infected in african green monkey Vero cells assessed as inhibition of virus-induced cell death after 3 days by spectrophotometry based MTS/PMS assay; format: functional, Coxsackievirus B3 (strain Nancy); conditions: Enterovirus B, 72 h
# Coxsackievirus B4 = experiment: Antiviral activity against Coxsackievirus B4 E2 Edwards infected in african green monkey Vero cells assessed as inhibition of virus-induced cytopathogenicity after 3 days by spectrophotometry based MTS/PMS assay; format: functional, organism-based; conditions: Enterovirus B, 72 h; procedure, shortened: as §1
# [5] = Antiviral activity against Enterovirus 71 BRCR infected in human RD cells assessed as inhibition of virus-induced cell death after 3 days by spectrophotometry based MTS/PMS assay; format: functional, Human enterovirus 71 (strain BRCR); conditions: Enterovirus A, 72 h; procedure, shortened: as §1
# [6] = Antiviral activity against Echovirus 11 Gregory infected in BGM cells assessed as inhibition of virus-induced cell death after 3 days by spectrophotometry based MTS/PMS assay; format: functional, Echovirus 11 (strain Gregory); conditions: Enterovirus B, 72 h; procedure, shortened: as §1
# rhinovirus B14 = experiment: Antiviral activity against Human rhinovirus 14 infected in human HeLa cells assessed as inhibition of virus-induced cytopathogenicity after 3 days by spectrophotometry based MTS/PMS assay; format: functional, organism-based; conditions: Rhinovirus B, 72 h; procedure, shortened: as §1
# Poliovirus 1 = experiment: Antiviral activity against Poliovirus type 1 Sabin infected in BGM cells assessed as inhibition of virus-induced cell death after 3 days by spectrophotometry based MTS/PMS assay; format: functional; conditions: Enterovirus C, 72 h
# Vero [7] = experiment: Cytotoxicity against Coxsackievirus B4 E2 Edwards infected african green monkey Vero cells assessed as change in cell morphology at EC50 after 3 days by microscopic analysis; format: cell-based; conditions: chlorocebus sabaeus, 72 h; procedure, shortened: as §2
# [8] = Cytotoxicity against Echovirus 11 Gregory infected BGM cells assessed as change in cell morphology at EC50 after 3 days by microscopic analysis; format: cell-based; conditions: chlorocebus aethiops, 72 h; procedure, shortened: as §2
SMILES,CC50 at 72 h [1] [µM],EC50 [2] [µM],EC90 [2] [µM],Activity (Vero [3]),EC50 [4] [µM],EC50 (Coxsackievirus B4) [µM],EC50 [5] [µM],EC50 [6] [µM],EC50 (rhinovirus B14) [µM],EC50 (Poliovirus 1) [µM],Activity (Vero [7]),Activity [8]
Cc1nc(Cl)c2ncn(-c3cccc(N4CCOC4=O)c3)c2n1,> 200,10.6,15.6,Non-toxic,–,–,–,–,–,–,–,–
CCN(CC)c1cccc(-n2cnc3c(Cl)ncnc32)c1,> 100,15,23,Non-toxic,–,–,–,–,–,–,–,–
CCN(CC)c1cccc(-n2cnc3c(Cl)nc(C)nc32)c1,> 100,10,15,Non-toxic,–,–,–,–,–,–,–,–
CN(C)c1cccc(-n2cnc3c(Cl)ncnc32)c1,> 100,3.8,5,Non-toxic,> 100,6.9,> 100,12.5,> 100,> 100,Non-toxic,–
Cc1nc(Cl)c2ncn(-c3cccc(N(C)C)c3)c2n1,> 100,12,28,Non-toxic,–,–,–,–,–,–,–,–
CN(C)c1ccc(-n2cnc3c(Cl)ncnc32)cc1,> 100,6.3,–,Non-toxic,–,–,–,–,–,–,–,–
Cc1nc(Cl)c2ncn(-c3ccc(N(C)C)cc3)c2n1,> 100,11,–,Non-toxic,–,–,–,–,–,–,–,–
CN(C)c1cccc(-n2c(=O)[nH]c3c(Cl)ncnc32)c1,> 100,16,26,Non-toxic,–,–,–,–,–,–,–,–
Cc1nc(Cl)c2[nH]c(=O)n(-c3cccc(N(C)C)c3)c2n1,> 100,10,15,Non-toxic,–,–,–,–,–,–,–,–
Cc1nc(Cl)c2c(n1)n(-c1cccc(N(C)C)c1)c(=O)n2C,> 200,11.3,18.2,Non-toxic,–,–,–,–,–,–,–,–
CCOC(=O)Oc1nc2c(Cl)nc(C)nc2n1-c1cccc(N(C)C)c1,131,12.6,19.9,Non-toxic,–,–,–,–,–,–,–,–
Cc1nc(Cl)c2nc(OC(=O)Oc3ccccc3)n(-c3cccc(N(C)C)c3)c2n1,75.9,13.6,14.8,–,–,–,–,–,–,–,–,–
CC(=O)Nc1cccc(-n2cnc3c(Cl)ncnc32)c1,> 174,18.5,24.2,–,> 50,12.1,> 174,20.8,> 100,> 174,Non-toxic,Non-toxic
CC(=O)Nc1cccc(-n2cnc3c(Cl)nc(C)nc32)c1,> 200,11.8,17.5,Non-toxic,–,–,–,–,–,–,–,–
CC(=O)N(C)c1cccc(-n2cnc3c(Cl)ncnc32)c1,> 100,7.8,–,Non-toxic,–,–,–,–,–,–,–,–
CC(=O)N(C)c1cccc(-n2cnc3c(Cl)nc(C)nc32)c1,307,6.1,8.3,Non-toxic,> 50,13,> 158,20,> 100,> 158,Non-toxic,Non-toxic
CCN(C(C)=O)c1cccc(-n2cnc3c(Cl)nc(C)nc32)c1,> 200,6.1,10.9,Non-toxic,–,–,–,–,–,–,–,–
CC(=O)N(CC1CC1)c1cccc(-n2cnc3c(Cl)nc(C)nc32)c1,> 200,34.5,52.3,Non-toxic,–,–,–,–,–,–,–,–
O=C1OCCN1c1cccc(-n2cnc3c(Cl)ncnc32)c1,> 200,33.7,47.5,Non-toxic,–,–,–,–,–,–,–,–
O=C1OCCN1c1cccc(-n2c(=O)[nH]c3c(Cl)ncnc32)c1,> 200,8.9,15.3,Non-toxic,–,24.1,> 151,86.9,> 100,> 151,Non-toxic,–
Cc1nc(Cl)c2[nH]c(=O)n(-c3cccc(N4CCOC4=O)c3)c2n1,> 200,25.4,33.5,Non-toxic,–,–,–,–,–,–,–,–
CCOc1ncnc2c1ncn2-c1cccc(NCCO)c1,> 200,> 200,> 200,–,–,–,–,–,–,–,–,–
Cc1nc(Cl)c2ncn(-c3cccc(C(C)(C)O)c3)c2n1,> 100,–,–,Non-toxic,–,–,–,–,–,–,–,–
CC(=O)c1cccc(-n2cnc3c(Cl)ncnc32)c1,> 100,–,–,Non-toxic,> 100,28.8,–,21.6,> 100,> 100,Non-toxic,–
CC(=O)c1cccc(-n2c(=O)[nH]c3c(Cl)nc(C)nc32)c1,> 100,–,–,Non-toxic,–,–,–,–,–,–,–,–
Fc1cccc(F)c1[C@@H]1SCc2nc3cc(C(F)(F)F)ccc3n21,> 100,–,–,Non-toxic,–,–,–,–,–,–,–,–
CC(C)S(=O)(=O)n1c(N)nc2ccc(/C(=N/O)c3ccccc3)cc21 [ENVIROXIME],> 100,–,–,Non-toxic,1.3,–,–,–,–,–,–,–
